The target in series [1] is T1, Bromodomain-containing protein 4 (Homo sapiens, UniProt O60885). In words: Displacement of APC-labeled biotinylated-avidin from Euphorium-chelated recombinant human BRD4 bromodomain 1 expressed in Escherichia coli preincubated for 15 mins followed by APC-labeled biotinylated-avidin addition and measured after 1 hr under dark condition by TR-FRET assay. For orientation: Time-resolved FRET reads energy transfer from a long-lived donor to a nearby acceptor.

Series [2] is described as follows: Growth inhibition of fulvestrant-resistant human MCF7:CFR cells measured after 5 days by Hoechst 33342 dye based imaging analysis. The format is functional, cell-based. As to conditions: 120 h. In outline: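 MCF-7:CFR cells kept 2 days in phenol red-free RPMI 1640 with 10% charcoal–dextran FBS, then seeded at 2000 cells/well. Single treatment at 0.1 nM–10 μM (0.1% DMSO final) for 5 days. Nuclei stained with Hoechst 33342 and counted by imaging. Survival normalized to DMSO (100%) and JQ1 3 μM (0%). Mean ± SEM from at least two passages, triplicates in each.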

Series [3] has as its system MCF7:CFR. As to the kind of experiment: Growth inhibition of fulvestrant-resistant human MCF7:CFR 3D spheroid cells at 100 nM supplemented with fresh medium containing compound every 2 to 3 days for 9 days by celltitre-glo assay relative to control. The format is functional. Put shortly:
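MCF-7:CFR cells seeded at 1000 cells/well in ultralow-attachment round-bottom plates and grown 24 h untreated as spheroids. Half the medium then replaced with 2× treatment medium, repeated every 2–3 days. Viability read by CellTiter-Glo 3D luminescence at day 9 and normalized to blank (medium plus reagent).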

The next series concerns the target CYP2A6 (Homo sapiens, UniProt P11509). As to the kind of experiment: Inhibition of human CYP2A6 at 10 uM. The format is ADME.
Series [4] relates to MCF7:TAM1. In words: Antitumor activity against human MCF7:TAM1 cells xenografted in ovariectomized athymic Nude-Foxn1 mouse assessed as tumor growth inhibition at 50 mg/kg/day, po administered via gavage for 4 weeks in presence of fulvestrant. The format is functional, organism-based. Put shortly: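 Orthotopic xenografts of MCF-7:Tam1 cells in 4–6 week old female ovariectomized athymic nude (nude/Foxn1) mice, established with daily tamoxifen 1.5 mg/mouse. Daily oral gavage at 50 (mg/kg)/day for 4 weeks in 0.5% (w/v) HPMC/TWEEN80 1% in water, given alongside fulvestrant 1 mg/mouse/week sc. Tumor volume measured weekly by caliper as length × width² × π/6. TGI computed from day 28 versus initial volumes, relative to vehicle.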

The target in series [5] is T1, Bromodomain-containing protein 4. In words: Displacement of APC-labeled biotinylated-avidin from Euphorium-chelated recombinant human BRD4 bromodomain 2 expressed in Escherichia coli preincubated for 15 mins followed by APC-labeled biotinylated-avidin addition and measured after 1 hr under dark condition by TR-FRET assay.
The test system of series [6] is MCF7:CFR. As to the kind of experiment: Down regulation of cyclin-D gene expression in fulvestrant-resistant human MCF7:CFR cells at 100 nM measured after 24 hrs. The format is functional, cell-based. In outline:
(§1)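 MCF-7:CFR cells exposed to compound at 100 nM, with DMSO (0.01%) as control, for 24 h. RNA extracted and analysed by RNA-seq. Values are log2-fold changes in gene expression against the vehicle control.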

The test system of series [7] is MCF7:CFR. As to the kind of experiment: Down regulation of c-MYC gene expression in fulvestrant-resistant human MCF7:CFR cells at 100 nM measured after 24 hrs. It counts as functional, cell-based. In outline: as §1
Series [8] concerns MCF7:CFR. As to the kind of experiment: Down regulation of n-MYC gene expression in fulvestrant-resistant human MCF7:CFR cells at 100 nM measured after 24 hrs. It counts as functional, cell-based. Put shortly: as §1
The subject of series [9] is MCF7:CFR. As to the kind of experiment: Growth inhibition of fulvestrant-resistant human MCF7:CFR cells at < 300 nM treated for 3 hrs followed by compound washout and measured after 5 days by Hoechst 33342 dye based imaging analysis. It counts as functional, cell-based.
The subject of series [10] is MCF7:CFR. In words: Up regulation of CDKN1B gene expression in fulvestrant-resistant human MCF7:CFR cells at 100 nM measured after 24 hrs. The format is functional, cell-based. Put shortly: as §1
The target in the next series is CYP2C8 (Homo sapiens, UniProt P10632). In words: Inhibition of human CYP2C8 at 10 uM. It counts as ADME.
Sequence of CYP2C8 (P10632 whole entry): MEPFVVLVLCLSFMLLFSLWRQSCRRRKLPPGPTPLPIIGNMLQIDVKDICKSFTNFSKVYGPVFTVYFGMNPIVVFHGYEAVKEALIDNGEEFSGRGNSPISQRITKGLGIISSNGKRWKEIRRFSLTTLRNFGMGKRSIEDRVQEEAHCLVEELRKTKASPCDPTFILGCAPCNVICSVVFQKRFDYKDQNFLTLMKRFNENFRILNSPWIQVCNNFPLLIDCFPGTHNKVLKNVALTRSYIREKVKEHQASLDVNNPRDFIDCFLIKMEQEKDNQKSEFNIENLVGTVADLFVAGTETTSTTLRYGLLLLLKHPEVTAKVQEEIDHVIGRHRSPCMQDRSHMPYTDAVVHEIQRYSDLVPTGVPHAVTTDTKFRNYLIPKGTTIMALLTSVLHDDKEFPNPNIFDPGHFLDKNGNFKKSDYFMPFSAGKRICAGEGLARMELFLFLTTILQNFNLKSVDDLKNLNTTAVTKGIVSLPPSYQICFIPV
Series [11] is described as follows: Protein binding in plasma (unknown origin). The format is ADME, cell-free. The following applies: human. Put shortly: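 Protein binding reported as percent bound, ketoconazole as reference compound. Run by a contract lab.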
In series [12] the test system is MCF7:TAM1. In words: Antitumor activity against human MCF7:TAM1 cells xenografted in ovariectomized athymic Nude-Foxn1 mouse assessed as tumor growth inhibition at 50 mg/kg/day, po administered via gavage for 4 weeks. The format is functional, organism-based.
The target of a further series is CYP3A4 (Homo sapiens, UniProt P08684). In words: Inhibition of human CYP3A4 at 10 uM. The format is ADME.
Sequence of CYP3A4 (P08684 whole entry): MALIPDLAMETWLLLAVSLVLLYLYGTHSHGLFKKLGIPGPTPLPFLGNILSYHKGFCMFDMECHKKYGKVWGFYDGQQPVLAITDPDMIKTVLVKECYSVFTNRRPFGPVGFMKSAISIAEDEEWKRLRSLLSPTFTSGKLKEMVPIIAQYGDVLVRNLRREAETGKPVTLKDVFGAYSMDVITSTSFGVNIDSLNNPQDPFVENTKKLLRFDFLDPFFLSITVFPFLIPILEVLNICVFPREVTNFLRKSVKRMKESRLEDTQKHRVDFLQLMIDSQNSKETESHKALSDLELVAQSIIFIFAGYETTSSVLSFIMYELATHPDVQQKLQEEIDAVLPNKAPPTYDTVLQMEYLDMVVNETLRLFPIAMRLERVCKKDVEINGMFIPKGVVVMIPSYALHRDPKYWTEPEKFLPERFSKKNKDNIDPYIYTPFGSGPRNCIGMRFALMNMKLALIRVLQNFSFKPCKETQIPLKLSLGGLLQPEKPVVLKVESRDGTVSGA
Another series has as its target CYP2D6 (Homo sapiens, UniProt P10635). In words: Inhibition of human CYP2D6 at 10 uM. It counts as ADME.

We go through 32 compounds from ChEMBL document CHEMBL4610112, “Novel Pyrrolopyridone Bromodomain and Extra-Terminal Motif (BET) Inhibitors Effective in Endocrine-Resistant ER+ Breast Cancer with Acquired Resistance to Fulvestrant and Palbociclib” (J Med Chem, 2020).

Active and inactive are the calls of the source. No cut-off for these calls is given here.

In general, IC50 refers to the concentration needed to halve the response being measured. The inhibition is the drop in the measured response relative to a control, in per cent.

Sequence of CYP2D6 (P10635 whole entry): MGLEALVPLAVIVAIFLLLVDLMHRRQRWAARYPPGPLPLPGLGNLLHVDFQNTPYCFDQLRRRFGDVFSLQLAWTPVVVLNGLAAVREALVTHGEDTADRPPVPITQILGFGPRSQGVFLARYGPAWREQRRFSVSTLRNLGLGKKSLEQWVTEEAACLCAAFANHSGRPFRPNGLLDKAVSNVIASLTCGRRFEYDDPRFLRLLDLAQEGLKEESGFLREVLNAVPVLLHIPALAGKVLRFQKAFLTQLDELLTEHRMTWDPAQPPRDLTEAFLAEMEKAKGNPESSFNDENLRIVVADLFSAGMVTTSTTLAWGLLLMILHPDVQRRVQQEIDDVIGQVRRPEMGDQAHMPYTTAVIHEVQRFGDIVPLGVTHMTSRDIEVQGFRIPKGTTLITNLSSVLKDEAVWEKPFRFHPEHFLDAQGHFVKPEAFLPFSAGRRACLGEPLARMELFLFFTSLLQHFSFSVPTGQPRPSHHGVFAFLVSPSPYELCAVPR
Sequence of CYP2A6 (P11509 whole entry): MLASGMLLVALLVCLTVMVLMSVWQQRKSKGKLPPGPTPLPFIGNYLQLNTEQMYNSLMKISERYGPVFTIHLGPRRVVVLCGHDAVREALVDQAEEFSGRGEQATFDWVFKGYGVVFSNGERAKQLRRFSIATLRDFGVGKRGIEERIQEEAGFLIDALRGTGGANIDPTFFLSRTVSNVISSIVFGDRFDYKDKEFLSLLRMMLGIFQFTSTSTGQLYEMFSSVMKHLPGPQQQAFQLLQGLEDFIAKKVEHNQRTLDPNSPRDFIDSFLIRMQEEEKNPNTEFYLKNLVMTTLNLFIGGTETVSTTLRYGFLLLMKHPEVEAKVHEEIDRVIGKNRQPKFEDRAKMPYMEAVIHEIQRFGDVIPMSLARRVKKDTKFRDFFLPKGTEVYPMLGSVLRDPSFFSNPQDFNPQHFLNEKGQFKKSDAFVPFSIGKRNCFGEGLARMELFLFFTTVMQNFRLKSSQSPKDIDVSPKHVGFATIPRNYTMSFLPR

`CCS(=O)(=O)Nc1cc(-c2cn(C)c3c(=O)[nH]ccc23)cc2c1ccn2Cc1ccc(F)cc1`: the values for the 50% inhibitory concentration (IC50) in [1] and in series [2] were 48 nM and 56 nM, respectively. As to `COc1nnc2ccc(N3CCC(c4ccc(OCCN5CCN(C)C(=O)[C@H]5C)cc4)CC3)nn12`, the “growth inhibition (GI)” value in the series with MCF7:CFR [3] was “Active”. Take `O=c1ccc2ccccc2o1` [COUMARIN]: the inhibition at 10 µM at CYP2A6 was found to be 98.2%. Consider `Cn1cc(-c2cc(NS(C)(=O)=O)cc3ccn(Cc4ccc(F)cc4)c23)c2cc[nH]c(=O)c21`, for which the IC50 in [1] was found to be 1180 nM; in series [2], 1990 nM. Turning to `CCNC(=O)C[C@@H]1N=C(c2ccc(Cl)cc2)c2cc(OC)ccc2-n2c(C)nnc21`, the TGI result in the series with MCF7:TAM1 [4] is “Active”.

Turning to `Cc1cc(F)ccc1Cn1ccc2cc(NS(C)(=O)=O)cc(-c3cn(C)c4c(=O)[nH]ccc34)c21`, the results for the IC50 in series [1] and in series [2] were 1000 nM and 3580 nM, respectively.

Take `CCS(=O)(=O)Nc1cccc2c1nc(-c1cn(C)c3c(=O)[nH]ccc13)n2Cc1ccc(F)cc1`: the concentration for half-maximal inhibition (IC50) in [1] was 1430 nM; in series [2] it was 708 nM.

As to `CCC(c1ccccn1)(c1ccccn1)n1ccc2c(NS(=O)(=O)CC)cc(-c3cn(C)c4c(=O)[nH]ccc34)cc21`, the IC50 in series [1] is 9.4 nM; in series [2], 2.2 nM. Turning to `CC(C)C(=O)Nc1cc(-c2cn(C)c3c(=O)[nH]ccc23)cc2c1ccn2C(C)(c1ccccn1)c1ccccn1`, the figures for the IC50 in [5], in series [1] and in series [2] were 62.8 nM, 13 nM and 17 nM, respectively.

For `CCS(=O)(=O)Nc1cc(-c2cn(C)c3c(=O)[nH]ccc23)cc2c1ccn2C(c1ccccc1)c1ccccc1`, the results for the concentration for half-maximal inhibition (IC50) in series [1] and in [2] were 83 nM and 15 nM, respectively. Regarding `CCS(=O)(=O)Nc1cc(-c2cn(C)c3c(O)nccc23)cc2c1cnn2Cc1ccc(F)cc1`, the IC50 in series [1] stood at 54 nM; in series [2], 25 nM. On to `Cc1sc2c(c1C)C(c1ccc(Cl)cc1)=N[C@@H](CC(=O)OC(C)(C)C)c1nnc(C)n1-2`, for which the result with MCF7:CFR [6], in the series with MCF7:CFR [7], in the series with MCF7:CFR [8] and with MCF7:CFR [10] was Active. For the same compound, in the series with MCF7:CFR [9], the “growth inhibition (GI)” value was “inactive”. For the same compound, the “growth inhibition (GI)” value with MCF7:CFR [3] is “Active”. This compound returned an IC50 in [2] of 90 nM. On CYP2C8, `CC(=O)O[C@H]1C(=O)[C@@]2(C)[C@H]([C@H](OC(=O)c3ccccc3)[C@]3(O)C[C@H](OC(=O)[C@H](O)[C@@H](NC(=O)c4ccccc4)c4ccccc4)C(C)=C1C3(C)C)[C@]1(OC(C)=O)CO[C@@H]1C[C@@H]2O` [PACLITAXEL] gave an inhibition at 10 µM of 80.9%.

For the compound `Cn1cc(-c2cc(NS(C)(=O)=O)c3ccn(CC4CC(F)(F)C4)c3c2)c2cc[nH]c(=O)c21`, the half-maximal inhibitory concentration (IC50) in series [1] was 161 nM; in [2], 62 nM. As to `CC/C(=C(\c1ccc(O)cc1)c1ccc(OCCN(C)C)cc1)c1ccccc1`, the “growth inhibition (GI)” value in the series on MCF7:CFR [3] is “inactive”.

Consider `CCS(=O)(=O)Nc1cc(-c2cn(C)c3c(=O)[nH]ccc23)cc2c1ccn2Cc1c(C)cccc1C`, for which the IC50 in series [1] was 158 nM; in series [2], 35 nM. Regarding `Cn1cc(-c2cc(NS(C)(=O)=O)c3cnn(Cc4ccc(F)cc4)c3c2)c2cc[nH]c(=O)c21`, the values for the half-maximal inhibitory concentration (IC50) in [1] and in series [2] were 89 nM and 68 nM, respectively. In the same order, the values of `Cc1cc(F)ccc1Cn1ccc2c(NS(C)(=O)=O)cc(-c3cn(C)c4c(=O)[nH]ccc34)cc21` are 600 nM and 119 nM. In the case of `Cc1cccc(C)c1Cn1ccc2c(NS(C)(=O)=O)cc(-c3cn(C)c4c(=O)[nH]ccc34)cc21`, the concentration for half-maximal inhibition (IC50) in series [1] was 175 nM; in series [2], 49 nM.

For `Cn1cc(-c2cc(NS(C)(=O)=O)c3ccn(Cc4cccc(F)c4)c3c2)c2cc[nH]c(=O)c21`, the IC50 in series [1] came to 174 nM; in series [2] it was 70 nM.

For the compound `Cn1cc(-c2cc(C(C)(C)O)c3ccn(C(C)(c4ccccn4)c4ccccn4)c3c2)c2cc[nH]c(=O)c21`, the results for the concentration for half-maximal inhibition (IC50) in series [5], in series [1] and in series [2] were 220 nM, 39.6 nM and 20 nM, respectively. The like results for `CC(=O)Nc1cc(-c2cn(C)c3c(=O)[nH]ccc23)cc2c1ccn2C(C)(c1ccccn1)c1ccccn1` were, in that order, 21.6 nM, 8.3 nM and 11 nM. For the compound `CC(=O)N1CCN(c2ccc(OCC3COC(Cn4ccnc4)(c4ccc(Cl)cc4Cl)O3)cc2)CC1` (configuration not stated) [KETOCONAZOLE], the PPB in [11] is 98.35%.

Take `Cn1cc(-c2cc(NS(C)(=O)=O)c3ccn(CC4(C)COC4)c3c2)c2cc[nH]c(=O)c21`: the results for the IC50 in series [1] and in [2] were 180 nM and 134 nM, respectively. For `CC/C(=C(\c1ccccc1)c1ccc(OCCN(C)C)cc1)c1ccccc1`, in the series on MCF7:TAM1 [12], the TGI entry is “inactive”.

As to `Cn1cc(-c2cc(NS(C)(=O)=O)c3ccn(Cc4ccc(F)cc4)c3c2)c2ccnc(O)c21`, the IC50 worked out at 96 nM in [1] and 17 nM in series [2]. As to `C[C@]12CC[C@@H]3c4ccc(O)cc4C[C@@H](CCCCCCCCC[S+]([O-])CCCC(F)(F)C(F)(F)F)[C@H]3[C@@H]1CC[C@@H]2O` (some centres not stated), the “growth inhibition (GI)” value in the series with MCF7:CFR [3] was “inactive”. The compound `Cc1ncc2n1-c1ccc(Cl)cc1C(c1ccccc1F)=NC2` [MIDAZOLAM] displayed an inhibition at 10 µM against CYP3A4 of 99.5%. On to `CCS(=O)(=O)N(c1cccc2c1nc(-c1cn(C)c3c(=O)[nH]ccc13)n2Cc1ccc(F)cc1)S(=O)(=O)CC`, for which the half-maximal inhibitory concentration (IC50) in series [2] stood at 1780 nM. Take `Cn1cc(-c2cc(NS(C)(=O)=O)c3ccn(C(C)(c4ccccn4)c4ccccn4)c3c2)c2cc[nH]c(=O)c21`: the figures for the IC50 in series [5], in [1] and in [2] were 12.7 nM, 12.9 nM and 10 nM, respectively. Take `Cc1cc(F)cc(C)c1Cn1ccc2cc(NS(C)(=O)=O)cc(-c3cn(C)c4c(=O)[nH]ccc34)c21`: the IC50 in [1] was 1400 nM; in [2], 526 nM. In turn, `COc1ccc2c(c1)[C@]13CCCC[C@@H]1[C@H](C2)N(C)CC3` [DEXTROMETHORPHAN] yielded an inhibition at 10 µM against CYP2D6 of 94.4%.
